According to PubChem BioAssay AID623950 (Broad Institute, 2012):
Active and inactive are the calls of the source.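 Rule for the calls: active = compounds lowering cell ATP signal with fitted IC50 at most twice the highest tested dose; inconclusive = flat fit with 30 to 70% signal loss, or poor fit; inactive = the rest.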

Key:
[1] = tested on: HeLa viability, CellTiter-Glo ATP luminescence; assay: toxicity to human HeLa cells – cell-based, CellTiter-Glo luminescence, dry powder samples, cytotoxicity control for pyoverdine inhibitor project, dose response (AID 623950)
Outline: (§1)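 Test system: HeLa cells | Amount: 2,500 cells per well | Buffer or medium: Phenol red-free DMEM with 10% fetal bovine serum | Compound: Threefold compound dilution series | Incubation: Cell growth 24 h at 37 °C, then 48 h compound exposure | Detection: CellTiter-Glo luminescence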

[2] = as above; conditions: HeLa viability, CellTiter-Glo ATP luminescence; at 50 µM (top of the series)
Outline: as §1

| SMILES | IC50 [1] | activity change, negative = toxicity [2] |
| --- | --- | --- |
| Cc1ccc(C(C#N)c2ccc(Cl)cc2)nc1C#N (stereo not drawn) | > 100 µM (inactive) | – |
| N#CC(c1ccc(Cl)cc1)c1cccc(C(F)(F)F)n1 (stereo not drawn) | – | -8.05% (inactive) |
| N#CC(c1ccc(Cl)cc1)c1ncccc1Cl (stereo not drawn) | – | -0.68% (inactive) |
| N#CC(c1ccc(C(F)(F)F)cc1)c1cccc(Cl)n1 (stereo not drawn) | – | -3.15% (inactive) |
| N#CC(c1ccc(C(F)(F)F)cc1)c1cccc(C(F)(F)F)n1 (stereo not drawn) | > 100 µM (inactive) | – |
| N#CC(c1cccc(Cl)n1)c1ccc(Cl)cc1Cl (stereo not drawn) | > 100 µM (inactive) | – |
| N#CC(c1ccc(Cl)cc1)c1ccc(C(F)(F)F)cn1 (stereo not drawn) | – | -0.58% (inactive) |
| N#CC(c1cccc(C(F)(F)F)n1)c1ccc(Cl)cc1F (stereo not drawn) | – | -5.15% (inactive) |
| N#CC(c1ccc(C(F)(F)F)cc1)c1ccc(C(F)(F)F)c(Cl)n1 (stereo not drawn) | 38.1 µM | – |
| N#CC(CC1CC1)c1ccc(Cl)cc1 (stereo not drawn) | – | 4.91% (inactive) |
| N#CC(c1cccc(C(F)(F)F)n1)c1ccccc1OC(F)(F)F (stereo not drawn) | – | 6.21% (inactive) |
| COc1cccc(C(C#N)c2ccc(F)cc2)n1 (stereo not drawn) | – | -7.47% (inactive) |
| N#Cc1cccc(C(C#N)c2ccc(Cl)cc2F)n1 (stereo not drawn) | – | 4.41% (inactive) |
| N#CC(c1cccc(Cl)n1)c1ccc(Cl)cc1F (stereo not drawn) | – | -3.91% (inactive) |
| CC(C)CC(C#N)c1ccc(Cl)cc1 (stereo not drawn) | – | -0.673% (inactive) |
| Cc1ccc(C(C#N)c2ccc(Cl)cc2)nc1 (stereo not drawn) | – | 4.52% (inactive) |
| CCCCC(C#N)c1ccccc1OC(F)(F)F (stereo not drawn) | – | 8.75% (inactive) |
| CCCCC(C#N)c1ccc(C(F)(F)F)cc1 (stereo not drawn) | – | 4.97% (inactive) |
| CCCCC(C#N)c1ccc(Cl)cc1F (stereo not drawn) | – | -1.43% (inactive) |

| SMILES | IC50 [1] | activity change, negative = toxicity [2] |
| --- | --- | --- |
| Cc1cccc(C(C#N)c2ccc(Cl)cc2)n1 (stereo not drawn) | – | -4.38% (inactive) |
| N#CC(c1cccc(Cl)n1)c1ccccc1OC(F)(F)F (stereo not drawn) | – | -11% (inactive) |
| CCCCC(C#N)c1ccc(Cl)cc1 (stereo not drawn) | – | 1.19% (inactive) |
| CCCC(C#N)c1ccc(Cl)cc1 (stereo not drawn) | – | 2.14% (inactive) |
| CCCCC(C#N)c1ccc(Cl)cc1Cl (stereo not drawn) | – | 0.128% (inactive) |
| Cc1ccc(C(C#N)c2ccc(F)cc2)nc1C#N (stereo not drawn) | – | -12.8% (inactive) |
| CC(C#N)(c1ccc(Cl)cc1)c1ccc(C(F)(F)F)cn1 (stereo not drawn) | – | -9.2% (inactive) |
| N#CC(c1ccc(C(F)(F)F)c(Cl)n1)c1ccc(Cl)cc1F (stereo not drawn) | 48.4 µM | – |
| N#CC(c1ccc(F)cc1)c1cccc(C(F)(F)F)n1 (stereo not drawn) | – | 4.89% (inactive) |
| N#Cc1cccc(C(C#N)c2ccccc2OC(F)(F)F)n1 (stereo not drawn) | – | -3.3% (inactive) |
| N#CC(c1ccc(C(F)(F)F)c(Cl)n1)c1ccccc1OC(F)(F)F (stereo not drawn) | – | -4.77% (inactive) |
| N#CC(c1ccc(Cl)cc1)c1ccc(Cl)cn1 (stereo not drawn) | – | -2.34% (inactive) |
| Cc1ccc(C(C#N)c2ccccc2OC(F)(F)F)nc1C#N (stereo not drawn) | – | -0.14% (inactive) |
| N#CC(c1ccc(F)cc1)c1ccc(C(F)(F)F)c(Cl)n1 (stereo not drawn) | 35.7 µM | – |
| CCCCC(C#N)c1ccc(F)cc1 (stereo not drawn) | – | 4.15% (inactive) |
| N#CC(c1ccc(C(F)(F)F)c(Cl)n1)c1ccc(Cl)cc1Cl (stereo not drawn) | 26.7 µM | – |
| N#Cc1cccc(C(C#N)c2ccc(Cl)cc2Cl)n1 (stereo not drawn) | – | 7.33% (inactive) |
| N#Cc1cccc(C(C#N)c2ccc(Cl)cc2)n1 (stereo not drawn) | – | -0.235% (inactive) |
| N#CC(c1ccc(Cl)cc1Cl)c1ncccc1Cl (stereo not drawn) | – | -10.4% (inactive) |
